Assay [1] relates to Microsporum canis. In words: Antifungal activity against Microsporum canis assessed as growth inhibition in sabouraud broth after 14 days in presence of 10% inactivated bovine serum. The format is functional. An outline of the steps:
(§1)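 Broth dilution in Sabouraud broth, with or without 10% inactivated bovine serum, incubated 14 days. Read-out: concentration (µg/mL) giving complete or marked inhibition of growth. Tested in preliminary experiments.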

Assay [2] concerns Trichophyton mentagrophytes. Put plainly: Antifungal activity against Trichophyton mentagrophytes assessed as growth inhibition in sabouraud broth after 14 days in presence of 10% inactivated bovine serum. The assay is classed as functional. An outline of the steps: as §1
Assay [3] relates to Staphylococcus haemolyticus. In words: Antifungal activity against Staphylococcus haemolyticus assessed as growth inhibition in sabouraud broth after 14 days. The assay is classed as functional. An outline of the steps:
as §1

Another assay concerns Streptococcus pyogenes. In words: Antifungal activity against Streptococcus pyogenes assessed as growth inhibition in sabouraud broth after 14 days. The format is functional. Put shortly:
as §1

Another assay has as its system Saprolegnia. In words: Antifungal activity against Saprolegnia Sp. assessed as growth inhibition in sabouraud broth after 14 days. The assay is classed as functional. An outline of the steps:
as §1

Assay [4] has as its system Sporothrix schenckii. Put plainly: Antifungal activity against Sporothrix schenckii assessed as growth inhibition in sabouraud broth after 14 days. The format is functional. An outline of the steps: as §1
For assay [5], the system named is Erysipelothrix rhusiopathiae. Put plainly: Antifungal activity against Erysipelothrix insidiosa assessed as growth inhibition in sabouraud broth after 14 days. The assay is classed as functional. An outline of the steps: as §1
Assay [6] has as its system Aspergillus fumigatus. Put plainly: Antifungal activity against Aspergillus fumigatus assessed as growth inhibition in sabouraud broth after 14 days in presence of 10% inactivated bovine serum. The format is functional.
Assay [7] concerns Sporothrix schenckii. In words: Antifungal activity against Sporothrix schenckii assessed as growth inhibition in sabouraud broth after 14 days in presence of 10% inactivated bovine serum. The assay is classed as functional. Put shortly: as §1
In a further assay the test system is Phialophora verrucosa. In words: Antifungal activity against Phialophora verrucosa assessed as growth inhibition in sabouraud broth after 14 days. The format is functional. An outline of the steps:
as §1

Assay [8] relates to Candida tropicalis. In words: Antifungal activity against Candida tropicalis assessed as growth inhibition in sabouraud broth after 14 days. The assay is classed as functional. An outline of the steps: as §1
The test system of assay [9] is Candida tropicalis. In words: Antifungal activity against Candida tropicalis assessed as growth inhibition in sabouraud broth after 14 days in presence of 10% inactivated bovine serum. The format is functional. Put shortly: as §1
For assay [10], the system named is Candida albicans. In words: Antifungal activity against Candida albicans assessed as growth inhibition in sabouraud broth after 14 days. The format is functional. Put shortly:
as §1

Assay [11] has as its system Candida albicans. In words: Antifungal activity against Candida albicans assessed as growth inhibition in sabouraud broth after 14 days in presence of 10% inactivated bovine serum. The format is functional. Put shortly:
as §1

Assay [12] deals with Microsporum canis. In words: Antifungal activity against Microsporum canis assessed as growth inhibition in sabouraud broth after 14 days. The format is functional. Put shortly: as §1
A further assay deals with Cryptococcus neoformans. Put plainly: Antifungal activity against Cryptococcus neoformans assessed as growth inhibition in sabouraud broth after 14 days. The format is functional. An outline of the steps:
as §1

Assay [13] has as its system Aspergillus fumigatus. Put plainly: Antifungal activity against Aspergillus fumigatus assessed as growth inhibition in sabouraud broth after 14 days. The assay is classed as functional.
Assay [14] deals with Trichophyton mentagrophytes. Put plainly: Antifungal activity against Trichophyton mentagrophytes assessed as growth inhibition in sabouraud broth after 14 days. The format is functional. Put shortly: as §1
The next assay relates to Trichophyton rubrum. In words: Antifungal activity against Trichophyton rubrum assessed as growth inhibition in sabouraud broth after 14 days. The assay is classed as functional. An outline of the steps: as §1
For assay [15], the system named is Candida albicans. In words: Antifungal activity against Candida albicans B2630 infected in ovariectomized and hysterectomized Wistar rat vaginal candidosis model at 1.25 mg/kg, po for 14 days by prophylactic treatment. More on the design: dose 1.25 mg/kg. The format is functional, organism-based. An outline of the steps:
(§2)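 Female Wistar rats (100 g) were ovariectomized and hysterectomized under thalamonal anaesthesia. From 3 weeks later, and weekly thereafter, each received oestradiol undecanoate 100 µg in sesame oil s.c. Pseudooestrus was confirmed by vaginal smear. Rats were infected intravaginally with 8×10^5 C. albicans B 2630 cells in 0.2 mL saline. Compound in PEG 200 was given daily by gavage from the day of infection. Vaginal swab smears were taken on days 7, 11 and 14. Read-out: negative animals/total.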

For assay [16], the system named is Candida albicans. In words: Antifungal activity against Candida albicans B2630 infected in ovariectomized and hysterectomized Wistar rat vaginal candidosis model at 2.5 mg/kg, po for 14 days by prophylactic treatment. The format is functional, organism-based. Also noted: dose 2.5 mg/kg. Put shortly:
as §2

In assay [17] the test system is Candida albicans. Put plainly: Antifungal activity against Candida albicans B2630 infected in guinea pig cutaneous candidosis model at 0.63 mg/kg, po for 14 days measured on day 21. The format is functional, organism-based. More on the design: dose 0.63 mg/kg. An outline of the steps:
(§3)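 Guinea pig cutaneous candidosis. Compound dissolved in PEG 200, given by oral gavage once daily for 14 consecutive days; placebo group included. Read-out: ratio of infection-negative animals to total at day 21.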

The test system of assay [18] is Candida albicans. In words: Antifungal activity against Candida albicans B2630 infected in guinea pig cutaneous candidosis model at 10 mg/kg, po for 14 days measured on day 21. The format is functional, organism-based. More on the design: dose 10 mg/kg. An outline of the steps: as §3
In assay [19] the test system is Candida albicans. Put plainly: Antifungal activity against Candida albicans B2630 infected in ovariectomized and hysterectomized Wistar rat vaginal candidosis model at 5 mg/kg, po for 5 days by prophylactic treatment. Also noted: dose 5 mg/kg. The assay is classed as functional, organism-based.
Assay [20] relates to Candida albicans. Put plainly: Antifungal activity against Candida albicans B2630 infected in guinea pig cutaneous candidosis model at 2.5 mg/kg, po for 14 days measured on day 21. The assay is classed as functional, organism-based. More on the design: dose 2.5 mg/kg. An outline of the steps:
as §3

Assay [21] has as its system Candida albicans. Put plainly: Antifungal activity against Candida albicans B2630 infected in ovariectomized and hysterectomized Wistar rat vaginal candidosis model at 5 mg/kg, po for 14 days by prophylactic treatment. The format is functional. An outline of the steps: as §2
Assay [22] deals with Candida albicans. Put plainly: Antifungal activity against Candida albicans B2630 infected in ovariectomized and hysterectomized Wistar rat vaginal candidosis model at 2.5 mg/kg, po for 11 days by prophylactic treatment. More on the design: dose 2.5 mg/kg. The assay is classed as functional, organism-based.
For the next assay, the system named is Coccidioides immitis. Put plainly: Antifungal activity against Coccidioides immitis infected in mouse coccidioidomycosis model assessed as cell killing activity at 40 mg/kg, po od for 2.5 weeks relative to control. The format is functional.

Calls of active or inactive are those of the source. No cut-off for these calls is given here.

Turning to `Clc1ccc(COC(Cn2ccnc2)c2ccc(Cl)cc2Cl)c(Cl)c1` (configuration not stated) [MICONAZOLE], the GI in the assay on Microsporum canis [1] was 10 µg/mL; in assay [2], 0.1 µg/mL; in assay [3], 10 µg/mL; in the assay on Streptococcus pyogenes, 0.01 µg/mL; in the assay on Saprolegnia it was 10 µg/mL; in the assay on Sporothrix schenckii [4] it was 1 µg/mL. The GI was 0.01 µg/mL in assay [5]; >10 µg/mL in the assay on Aspergillus fumigatus [6]; 10 µg/mL with Sporothrix schenckii [7]; 100 µg/mL in the assay with Phialophora verrucosa; 1 µg/mL with Candida tropicalis [8]; >10 µg/mL in the assay with Candida tropicalis [9]. Also, the GI in the assay on Candida albicans [10] is 10 µg/mL; with Candida albicans [11], >10 µg/mL; with Microsporum canis [12], 1 µg/mL; in the assay with Cryptococcus neoformans, 1 µg/mL; in the assay on Aspergillus fumigatus [13] it was 10 µg/mL; in assay [14], 0.01 µg/mL. The GI in the assay with Trichophyton rubrum was determined as 1 µg/mL.
Take `CC(=O)N1CCN(c2ccc(OCC3COC(Cn4ccnc4)(c4ccc(Cl)cc4Cl)O3)cc2)CC1` (racemic) [KETOCONAZOLE]: the GI was 1 µg/mL in the assay with Microsporum canis [1]; 0.1 µg/mL in assay [2]; 100 µg/mL in assay [3]; 10 µg/mL with Streptococcus pyogenes; 1 µg/mL with Saprolegnia; 1 µg/mL with Sporothrix schenckii [4]. The GI stood at 10 µg/mL in [5]; 10 µg/mL in the assay on Aspergillus fumigatus [6]; 1 µg/mL in the assay on Sporothrix schenckii [7]; 1 µg/mL in the assay with Phialophora verrucosa; 1 µg/mL in the assay on Candida tropicalis [8]; 0.1 µg/mL in the assay with Candida tropicalis [9]. Further, the GI in the assay on Candida albicans [10] was found to be 10 µg/mL; in the assay on Candida albicans [11], 1 µg/mL; with Microsporum canis [12] it was 10 µg/mL; in the assay with Cryptococcus neoformans, 1 µg/mL; in the assay with Aspergillus fumigatus [13], 100 µg/mL; in assay [14], 0.1 µg/mL. Besides, in the assay on Trichophyton rubrum, the GI was 1 µg/mL. Further, the outcome in the assay on Candida albicans [15], in the assay on Candida albicans [16], in the assay on Candida albicans [18], with Candida albicans [19] and with Candida albicans [20] was Active. Also, the result in the assay with Candida albicans [17] and with Candida albicans [22] was inactive. For the same molecule, the Activity in the assay with Candida albicans [21] is 100%; in the assay on Coccidioides immitis it was >60%.
